Series [1] has as its system M2–M5. Briefly: M2–M5 selectivity, full CRCs in HTS high-expressing CHO cell lines. Type of series: cell-based, rat. Conditions: read-out: M2–M5 EC50s; HTS high-expressing CHO cell line; average of at least three determinations.
Series [2] has as its system TREx293-hM1 cells.
The test system of series [3] is NMDA receptor currents in hippocampal CA1 pyramidal cells. Conditions: cited from earlier work.
The subject of series [4] is TREx293-hM1 cells. The settings on record: in cell culture; cited from earlier work.
For series [5], the system named is 68 GPCRs, ion channels and transporters (including all the BARs). Conditions: 10 µM; cited from earlier work.
Series [6] relates to M2–M5. The settings on record: read-out: EC50 versus M2–M5; ML071 probe data; cited from earlier work.
For series [7], the target named is T1, M1 (Rattus norvegicus, UniProt P08482).
T1 sequence (P08482 1-460): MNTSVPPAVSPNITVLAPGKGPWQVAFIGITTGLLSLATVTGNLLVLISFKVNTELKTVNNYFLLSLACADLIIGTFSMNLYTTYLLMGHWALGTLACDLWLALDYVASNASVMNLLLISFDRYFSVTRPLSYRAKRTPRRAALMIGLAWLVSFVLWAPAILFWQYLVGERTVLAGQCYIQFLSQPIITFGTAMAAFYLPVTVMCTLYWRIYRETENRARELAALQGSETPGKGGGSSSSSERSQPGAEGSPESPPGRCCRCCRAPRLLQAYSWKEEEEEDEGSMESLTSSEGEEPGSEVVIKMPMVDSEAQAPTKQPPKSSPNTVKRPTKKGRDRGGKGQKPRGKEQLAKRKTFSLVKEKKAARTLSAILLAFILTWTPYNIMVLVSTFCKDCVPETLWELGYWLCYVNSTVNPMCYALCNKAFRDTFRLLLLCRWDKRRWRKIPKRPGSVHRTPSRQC
The series is described as follows: functional M1 agonist assay in rat HTS high-expressing CHO cell line. It is filed as cell-based. The settings on record: 10 µM M1 single point screen.

Series [8] can be described thus: oral plasma:brain level. The settings on record: 10 mg/kg oral, 90 minute endpoint, individual animal. It is filed as in vivo, male Sprague-Dawley rats.
Series [9] deals with T2, M1 (Homo sapiens, UniProt P11229).
T2 sequence (P11229 1-460): T1 sequence (P08482 1-460) with V5A, S254T, S309P, K320R, G337A, V413I
The series is described as follows: M1 agonist assay in new cell lines with expression resembling native levels. It is filed as cell-based, rat and human. Conditions: new cell lines with expression more closely resembling native levels.

Series [10] can be described thus: intrinsic clearance, human. It is filed as in vitro ADME.
The nature of series [11]: intrinsic clearance, rat. Type of series: in vitro ADME.
Series [12] deals with 68 GPCRs, ion channels and transporters (including all the BARs). Briefly: radioligand binding panel of 68 GPCRs, ion channels and transporters. Conditions: 10 µM.
Series [13] addresses D2 receptor (Homo sapiens, UniProt P14416). The series is described as follows: functional D2 antagonism CRC. It is filed as cell-based.
The subject of series [14] is NMDA receptor currents in hippocampal CA1 pyramidal cells. Briefly: potentiation of NMDA receptor currents, whole cell recording. Type of series: cell-based. Conditions: 30 µM. In short, it runs like this:
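Whole-cell recording of NMDA-evoked currents in hippocampal CA1 pyramidal cells. Current amplitude was normalized and followed over time before, during and after application of 30 µM test compound.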

Residue numbers refer to the chain shown, from its start. Where two headings read alike, the source gives them in different places.

Chain of D2 receptor (P14416 whole entry): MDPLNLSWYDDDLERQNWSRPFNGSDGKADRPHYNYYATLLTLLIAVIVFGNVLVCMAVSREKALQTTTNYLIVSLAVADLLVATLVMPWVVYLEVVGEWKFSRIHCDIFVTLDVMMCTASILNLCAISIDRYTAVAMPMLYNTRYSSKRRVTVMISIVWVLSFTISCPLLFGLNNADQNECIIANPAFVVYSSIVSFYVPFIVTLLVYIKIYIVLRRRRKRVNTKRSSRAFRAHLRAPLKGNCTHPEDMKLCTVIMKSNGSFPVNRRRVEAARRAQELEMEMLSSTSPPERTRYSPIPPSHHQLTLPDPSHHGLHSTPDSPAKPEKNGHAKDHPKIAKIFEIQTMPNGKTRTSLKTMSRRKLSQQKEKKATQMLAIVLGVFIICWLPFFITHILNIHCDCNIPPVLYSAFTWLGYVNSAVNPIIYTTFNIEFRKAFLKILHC

For the compound `CCOC(=O)N1CCC(N2CCC[C@@H](NC(=O)c3ccc(F)cc3C)C2)CC1` [20a], the EC50 in series [1] is above 10 µM.
`CCOC(=O)N1CCC(N2CCC[C@@H](NC(=O)c3ccccc3)C2)CC1` [20b]: in series [1], the EC50 is above 10 µM.
With `CCOC(=O)N1CCC(N2CCC[C@@H](NC(=O)c3cccc(F)c3)C2)CC1` [20c], the EC50 in series [1] was above 10 µM.
On to `CCOC(=O)N1CCC(N2CCC[C@@H](NC(=O)c3cccc(OC)c3)C2)CC1` [20d], for which the EC50 in series [1] was above 10 µM.
As to `CCOC(=O)N1CCC(N2CCC[C@@H](NC(=O)c3ccc(F)c(F)c3)C2)CC1` [20e], the EC50 in series [1] is above 10 µM.
As to `CCOC(=O)N1CCC(N2CCC[C@@H](NC(=O)c3ccc(C)cc3)C2)CC1` [20f], the EC50 in series [1] is above 10 µM.
Still for that read-out and setting: then `CCOC(=O)N1CCC(N2CCC[C@@H](NC(=O)C3CCCCC3)C2)CC1` [20g], with above 10 µM; and `CCOC(=O)N1CCC(N2CCC[C@@H](NC(=O)c3cccs3)C2)CC1` [20h], with above 10 µM; and `CCOC(=O)N1CCC(N2CCC[C@@H](NC(=O)c3ccc(OC)cc3)C2)CC1` [20i], with above 10 µM.
As to `CCOC(=O)N1CCC(N2CCC[C@@H](NC(=O)c3ccccc3Cl)C2)CC1` [20j], the EC50 in series [1] was above 10 µM.
As to `CCOC(=O)N1CCC(N2CCC[C@@H](NC(=O)C3CCCC3)C2)CC1` [20k], in [1], the EC50 was above 10 µM.
Regarding `C[N+](C)(C)CCOC(N)=O.[Cl-]` [carbachol], the “increase in soluble APP (sAPPα)” value in series [2] is “significant increase”.
`CCOC(=O)N1CCC(NCCNC(=O)c2ccccc2C)CC1` [compound 8]: the “effect on NMDA receptor currents” value in [3] is “potentiated NMDA receptor currents”. In addition, in [4], the “soluble APP (sAPPα)” value is on record as “significant increase”. Moreover, the EC50 in series [1] and in series [6] was above 30 µM in each case. The “activity in radioligand binding panel” value in series [5] was at most 50%.
Regarding `CCOC(=O)N1CCC(N2CCN(C(=O)c3ccccc3C)CC2)CC1` [compound 13], in series [7], the M1 activation entry was “less than 30%”.
As for `CCOC(=O)N1CCC(N2C[C@@H]3C[C@H]2CN3C(=O)c2ccccc2C)CC1` [compound 14], the M1 activation entry in series [7] is given as “less than 30%”.
`CCOC(=O)N1CCC(N2C[C@H]3CN(C(=O)c4ccccc4C)C[C@H]3C2)CC1` [compound 15]: the M1 activation entry in [7] is reported as “less than 30%”.
As to `CCOC(=O)N1CCC(N2CCC[C@H](NC(=O)c3ccccc3C)C2)CC1` [compound 16], the “M1 activation” value in [7] was “inactive”.
With `CCOC(=O)N1CCC(N2CCC[C@@H](NC(=O)c3ccccc3C)C2)CC1` [compound 17], in series [8], the Brain was 1.89 µM, the “Brain:Plasma” value is reported as 1.17 and the Plasma came to 1.62 µM. In [8] (male, Sprague-Dawley, rat, brain, oral, 10 mg/kg), this compound gave a concentration at 90 min of 2230 nM. Also, the Kp at 1.5 h in series [8] (male, Sprague-Dawley, rat, brain/plasma, po, 10 mg/kg, Brain:Plasma) was 1.54. Moreover, the “ACh Max versus high-expressing HTS lines” value in [9] is given as “slightly lower ACh Max”. Besides, the “M1 activation” value in series [7] is reported as “full activation of M1”. For the same compound, the EC50 in series [1] is above 30 µM. This compound yielded an intrinsic clearance (CLint scaled) in [10] of 11.2 mL/min/kg. Further, the CLint scaled in series [11] is 23.4 mL/min/kg. The “inhibition in radioligand binding panel” value in [12] is reported as at most 30%. In addition, the “functional activity at the D2 receptor” value in series [13] is recorded as “no functional activity”. Besides, the “persistence of potentiation after washout” value in [14] came out at 10 min. Further, the “effect on NMDA receptor currents” value in series [14] (listed as VU0364572) is listed as “potentiates NMDA receptor currents”.

One may read the Kp as the ratio of the level in a tissue or fluid to that in plasma or blood. For orientation: CLint scaled means the rate of metabolic loss divided by the concentration.

(Values after PMC3190051 (Bioorganic & medicinal chemistry letters, 2011).)
